TAAR1 antag: human TAAR1 antagonists, primary screen, Fluo-8 calcium fluorescence, CHO RD-HGA16 cells. antagonist. AID 624466, 2012. Trace amine-associated receptor 1 (Homo sapiens), Q96RJ0. inhibition, % at 3 µM. 1.5% of 360,000 active;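 active = inhibition above a per-plate cutoff, the mean inhibition of test compounds on that plate plus 3 SD, cut at about 49% in these data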;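 note: 0% = DMSO plus EC80 beta-PEA response and 100% = DMSO alone without agonist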
Target sequence (Q96RJ0 whole entry, looked up): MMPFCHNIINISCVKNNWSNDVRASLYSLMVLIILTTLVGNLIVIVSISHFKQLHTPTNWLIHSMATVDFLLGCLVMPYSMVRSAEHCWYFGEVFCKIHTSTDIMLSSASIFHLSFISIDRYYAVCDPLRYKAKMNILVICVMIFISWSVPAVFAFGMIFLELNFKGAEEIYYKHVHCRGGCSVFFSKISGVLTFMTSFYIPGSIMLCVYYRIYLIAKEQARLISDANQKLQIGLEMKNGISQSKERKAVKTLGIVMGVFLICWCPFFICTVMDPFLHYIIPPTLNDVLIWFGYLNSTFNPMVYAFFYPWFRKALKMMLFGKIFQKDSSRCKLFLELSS
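Test system: RD-HGA16 CHO cells with stable hTAAR1 and Gα16 / Probe or stimulus: EC80 β-phenethylamine stimulus / Times: seeding 17-24 h prior, 75-min 37 °C, 30-min RT dye loading / Detection: Fluo-8 calcium-sensitive fluorescence / Read-out basis: % inhibition scaled between DMSO and EC80 PEA controls / Repeats: singlicate, one well per test compound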
OX1R antag-1: antagonists of human orexin 1 receptor (OX1R); Orexin/Hypocretin receptor type 1 (Homo sapiens), O43613; OX1R-expressing cells, FRET antagonist read-out; 1.8% of 330,000 active; inhibition, % at 6.6 µM; in the data active = inhibition mostly above about 38%, no sharp cut-off; inactive = mostly below about 40%;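 note: 0% = agonist challenge alone and 100% = reference antagonist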
CHO parental Ca: ATP-evoked calcium signal inhibitors, parental CHO, primary screen, counter-screen for OX1R antagonist project, cell-based, fluorescence, Fluo-8 calcium dye; 0.63% of 330,000 active; parental CHO-K1, ATP-induced calcium, Fluo-8 fluorescence; AID 463079, 2010; inhibition, % at 5.6 µM;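 active = inhibition above that plate's mean sample inhibition plus 3 SD, cut at about 26% in these data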;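 note: 0% = ATP-challenged DMSO wells and 100% = DMSO wells without ATP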
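Measured by: calcium-sensitive Fluo-8 fluorescence / Test system: CHO parental line / Controls: ATP-challenged DMSO wells low, unchallenged DMSO wells high / Measure: % inhibition / Compound: single nominal dose of 5.6 µM per compound / Replicates: single well per compound, no replicates / Reagent: ATP as calcium-mobilizing challenge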
OX1R antag-2: OX1R (HCRTR1) antagonists, primary screen, fluorescence, CHO/OX1R cells, Fluo-8 calcium, orexin A; Fluo-8 calcium fluorescence; Orexin/Hypocretin receptor type 1 (Homo sapiens), O43613; 0.43% of 330,000 active; inhibition, % at 5 µM;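 active = inhibition above its plate's threshold, mean inhibition of all tested compounds on the plate plus 3 SD, cut at about 37% in these data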;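 note: 0% = orexin A challenge wells and 100% = SB-334867-A antagonist wells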
GPR7 antagonist: GPR7 receptor antagonists, primary screen, cell-based, fluorescence, single concentration. Neuropeptides B/W receptor type 1 (Homo sapiens), P48145. GPR7-expressing cells, fluorescence antagonist assay. inhibition, % at 4.4 µM. 1.1% of 290,000 active; in the data active = inhibition above about 16%, passing the limit was not always enough;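 note: cells stimulated with the agonist NPW; 0% = agonist with vehicle and 100% = vehicle without agonist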
TAAR1 agonist: human TAAR1 agonists, primary screen, Fluo-8 calcium fluorescence, CHO RD-HGA16 cells; 0.99% of 360,000 active; vehicle wells 0%, saturating PEA agonist 100%; Trace amine-associated receptor 1 (Homo sapiens), Q96RJ0; AID 624467, 2012; activation, % at 3 µM;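 active = activation above the mean activation of all test compounds in the run plus 3 SD, cut at about 38% in these data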
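Repeats: no replicates (n 1) | Material: CHO-derived RD-HGA16 cells with stable Gα16 and human TAAR1 | Technique: Kinetic Fluo-8 calcium fluorescence | Schedule: 17-24 h seeding, 75 min 37 °C dye, 30 min RT | Evaluation: % activation from peak over basal fluorescence ratio, DMSO-to-PEA scaled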
* marks the source's active call; other numbers are inactive results; nt = not tested or not shown. Most compounds without a hit are left out; they make up all but 4.5% or so of the library.

SMILES	TAAR1 antag	OX1R antag-1	CHO parental Ca	OX1R antag-2	GPR7 antagonist	TAAR1 agonist
Cc1ccc(NC(=O)CCC(=O)N/N=C/c2ccccc2O)cc1	-2	3	4	-26	7	38*
COc1cc(NC(=O)c2cc3ccccc3cc2O)c(OC)cc1Cl	49*	34*	36*	13	11	5
O=C(N/N=C/c1cc(Cl)ccc1O)C(=O)Nc1ccccc1OC(F)(F)C(F)F	30	69*	-15	-3	-17	3
C=CCNc1nc(-c2cccc(OC)c2O)nc2ccccc12	26	47*	5	-8	-22	17
O=C(NCCc1cccc(Cl)c1)c1ccc(OC2CCN(Cc3ccccn3)CC2)cc1	-6	nt	nt	nt	-2	9
CCOc1cc(C)c(S(=O)(=O)Nc2ccc3cn[nH]c3c2)cc1C	nt	13	48*	8	-6	nt
CCCCCCC12C(=Cc3cc(C)ccc31)c1ccccc1C(CC(=O)NCc1ccccc1)N2C(=O)OC (stereo not drawn)	-15	nt	nt	nt	nt	-1
COc1ccc(NC(=O)C2CCCN2S(=O)(=O)c2cccc3nsnc23)c(OC)c1 (stereo not drawn)	nt	57*	-23	-12	-13	nt
Nc1[nH]c(C(=O)c2ccccc2)c(-c2ccccn2)c1C(=O)c1c[nH]c2ccccc12	-12	nt	nt	nt	nt	1
N#CC1=C(c2ccccc2)/C(=C/c2ccccc2)OC1=O	58*	33	-2	17	-8	12
CN(C)Cc1c(O)ccc2c(-c3ccccc3)cc(=O)oc12	-12	29	-15	-3	-7	11
O=Nc1c(O)n(Cc2ccc(Cl)cc2)c2ccccc12	4	7	-21	-18	8	12
CC(=O)c1ccc(Sc2nnc(C)s2)c([N+](=O)[O-])c1	-11	63*	-3	-4	0	2
N#Cc1cc2c(=O)n3ccccc3nc2n(CCCN2CCOCC2)c1=O	-9	54*	2	-27	-2	5
Cc1ccc2nc(-c3ccncc3)cc(-c3ccccc3)c2c1	7	7	-31	-34	-15	18
O=C(Nc1ccc2[nH]c(=O)[nH]c2c1)c1ccc([N+](=O)[O-])o1	4	43*	-7	-2	nt	1
COc1ccc(C2CC(=O)C(c3ccc(Cl)c(Cl)c3)=CN2Cc2ccccc2)cc1 (stereo not drawn)	-5	nt	nt	nt	nt	5
Cc1cc2ccccn2c1C(=O)c1ccc([N+](=O)[O-])o1	-8	37	-7	-19	1	-1
Cc1ccccc1C(=O)N1CCC2CC1c1cc(-c3ccc(F)cc3)ccc12 (stereo not drawn)	59*	nt	nt	nt	nt	0
CCCCC(C(=O)NC(C)c1ccccc1)C(=O)NC(C)c1ccccc1 (stereo not drawn)	-3	57*	-16	13	-15	8
CSc1cccc(NC(=O)CN(C)S(=O)(=O)c2ccc(C)cc2)c1	12	78*	30	51*	1	6
Cc1nc2cc(-c3ccc(F)cc3)[nH]n2c(=O)c1C	-7	46	42*	28	2	0
O=C(COC(=O)Cc1ccc([N+](=O)[O-])cc1)NCc1ccc2c(c1)OCO2	10	20	-1	-5	nt	-1
CCN1CCN(C(=O)c2cc3c(s2)-c2ccccc2S(=O)(=O)C3)CC1	-9	23	-1	-11	-7	2
COc1cc(-c2nc3cnccn3c2Nc2ccc(C(C)C)cc2)ccc1O	39	-3	37*	-8	-9	22
COC(=O)c1cc2c(c3c4cc(F)ccc4n(S(=O)(=O)c4ccc(C)cc4)c13)C(=O)N(Cc1ccccc1)C2	-34	nt	nt	nt	nt	-1
C=CC[C@@H](CC(=O)N[C@H](CO)Cc1ccccc1)C(=O)N[C@@H](COC(=O)[C@@H](CC=C)CC(=O)OC(C)(C)C)Cc1ccccc1	38	3	-18	-27	nt	7
Nc1cc(C(=O)O)c(Oc2ccc(Cl)cc2Cl)cc1C(=O)O	3	61*	-1	-10	-10	1
